Bioassay records as filed in PubChem.
TAAR1 antag – human TAAR1 antagonism; CHO RD-HGA16 TAAR1, Fluo-8 calcium fluorescence, antagonist; hit rate 1.5% among 360,000; Q96RJ0; AID 624466; inhibition, % at 3 µM;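 active = inhibition above a per-plate cutoff, the mean inhibition of test compounds on that plate plus 3 SD, cut at about 49% in these data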;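 also: 0% = DMSO plus EC80 beta-PEA response and 100% = DMSO alone without agonist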
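Test system: CHO RD-HGA16 cells bearing hTAAR1 | Reagent: β-PEA, EC80 | Compound dosing: 3 µM, single point | Schedule: Dye loading 75 min at 37 °C, then 30 min room temperature | Signal: Calcium fluorescence with Fluo-8 | Evaluation: Percent inhibition of PEA-evoked calcium signal, max/basal emission ratio | Control set: DMSO-only wells and EC80 β-PEA-stimulated wells | Repeats: Singlicate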
OX1R antag-1 – OX1R (human) antagonism | O43613 | OX1R-expressing cells, FRET antagonist read-out | inhibition, % at 6.6 µM | hit rate 1.8% among 330,000; in the data active = inhibition mostly above about 38%, no sharp cut-off; inactive = mostly below about 40%;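 also: 0% = agonist challenge alone and 100% = reference antagonist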
Target sequence (O43613 whole entry, looked up): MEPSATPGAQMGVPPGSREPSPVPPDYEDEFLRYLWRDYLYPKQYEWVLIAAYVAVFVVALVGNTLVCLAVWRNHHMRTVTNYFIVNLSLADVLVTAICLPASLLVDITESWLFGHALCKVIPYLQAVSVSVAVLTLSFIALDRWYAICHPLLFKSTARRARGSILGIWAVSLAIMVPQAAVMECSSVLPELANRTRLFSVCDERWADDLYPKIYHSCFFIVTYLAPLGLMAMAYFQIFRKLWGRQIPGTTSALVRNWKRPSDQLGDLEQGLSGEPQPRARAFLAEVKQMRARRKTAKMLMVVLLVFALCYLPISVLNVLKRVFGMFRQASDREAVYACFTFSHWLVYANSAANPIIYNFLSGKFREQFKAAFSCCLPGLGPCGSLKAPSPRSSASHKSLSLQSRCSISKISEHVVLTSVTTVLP
TAAR1 ag – human TAAR1 agonism | Q96RJ0 | CHO RD-HGA16 TAAR1, Fluo-8 calcium fluorescence; vehicle wells 0%, saturating PEA agonist 100% | activation, % at 3 µM | hit rate 0.99% among 360,000 | AID 624467;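 active = activation above the mean activation of all test compounds in the run plus 3 SD, cut at about 38% in these data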
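System: CHO-derived RD-HGA16 cells with stable Gα16 and human TAAR1. Times: 17-24 h plating, Fluo-8 75 min 37 °C, 30 min RT. Measured by: calcium-sensitive Fluo-8 signal, excitation 470-495, emission 515-575 nm. Read-out basis: % activation relative to PEA EC100 response. Control set: DMSO and PEA EC100. Repeats: no replicates (n 1).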
CHO parental Ca – counter-screen: ATP calcium response change in parental CHO cells. hit rate 0.63% among 330,000. inhibition, % at 5.6 µM. parental CHO-K1, ATP-induced calcium, Fluo-8 fluorescence;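 active = inhibition above that plate's mean sample inhibition plus 3 SD, cut at about 26% in these data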;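 also: 0% = ATP-challenged DMSO wells and 100% = DMSO wells without ATP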
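Measured by: calcium-sensitive Fluo-8 fluorescence / Test system: CHO parental line / Controls: ATP-challenged DMSO wells low, unchallenged DMSO wells high / Measure: % inhibition / Compound: single nominal dose of 5.6 µM per compound / Replicates: single well per compound, no replicates / Reagent: ATP as calcium-mobilizing challenge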
OX1R antag-2 – blocks the human orexin 1 receptor. O43613. AID 434989. CHO/OX1R cells, Fluo-8 calcium fluorescence, orexin A. hit rate 0.43% among 330,000. inhibition, % at 5 µM;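 active = inhibition above its plate's threshold, mean inhibition of all tested compounds on the plate plus 3 SD, cut at about 37% in these data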;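 also: 0% = orexin A challenge wells and 100% = SB-334867-A antagonist wells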
Active calls of the source: *; nt = not tested or not shown. Sampled rows, rich in hits. Any-hit rate of the full collection: about 4%.

SMILES | TAAR1 antag | OX1R antag-1 | TAAR1 ag | CHO parental Ca | OX1R antag-2
COC(=O)c1ccc2nc(-c3ccco3)c(Cc3cccc(F)c3)n2c1 | -16 | nt | 3 | nt | nt
CCN(CC)S(=O)(=O)c1ccc(/C=C/C(=O)Nc2ccc(Br)cc2F)cc1 | 53* | 12 | 2 | 9 | -2
O=C(CN1CCN(Cc2ccc3c(c2)OCO3)CC1)Nc1ccc(F)cc1 | -22 | 26 | 41* | -6 | 1
O=C(N[C@H](C(=O)N1CCC[C@H]1C(=O)NCc1ccccc1)c1ccccc1)c1ccccc1 | -14 | nt | 1 | nt | nt
COc1ccc(-c2cn3cccc(C)c3n2)cc1Br | -2 | 74* | -2 | -14 | -24
COc1ccccc1Nc1ncccc1C(=O)NCc1ccccc1 | 19 | 75* | 18 | -12 | -1
Cc1ccc(S(=O)(=O)CCC(=O)NCCc2ccccc2)cc1 | -8 | 9 | 18 | -16 | -22
CN(C)S(=O)(=O)c1ccc(NC(=O)N2CCN(c3ccccc3Cl)CC2)cc1 | -5 | 16 | 10 | -9 | -17
CCOC(=O)N1CCN(C(=O)CS(=O)(=O)c2cn(Cc3ccc(F)cc3)c3ccccc23)CC1 | -7 | 62* | 3 | -9 | 17
O=[N+]([O-])c1ccc(C2=NN(CCO)C(=Nc3ccc(OC(F)(F)F)cc3)SC2)cc1 | 16 | 24 | 6 | 2 | -2
COc1cc(CNC2CCCC2)cc(Cl)c1OCc1ccc(F)cc1 | -2 | 9 | 23 | -9 | -5
O=C(Nc1ccccc1)N(CCc1nc2ccccc2[nH]1)C1CCCC1 | 12 | 9 | 10 | -18 | -25
COc1ccccc1/C=C/C(=O)OC(C)CN1CCCCC1 (stereo not given) | -8 | 1 | 0 | -13 | -25
Cc1cc(C)cc(NS(=O)(=O)c2cnc(Cl)c(Cl)c2)c1 | 1 | 30 | 2 | 95* | 52*
Cn1c(=O)c2c(ncn2Cc2ccc(O)c([N+](=O)[O-])c2)n(C)c1=O | 1 | nt | 1 | nt | nt
COC(=O)C1CCN(C(=O)Cn2nnc(-c3cccc(F)c3)n2)CC1 | -5 | 9 | -1 | -4 | -26
COc1ccc(C2c3[nH]c4ccccc4c3C[C@H]3C(=O)N(c4ccccc4C(=O)N4CCC(C(=O)O)CC4)C(=O)N23)cc1 (stereo not given in full) | -19 | 21 | 4 | -2 | -14
COc1ccccc1CN1C(=O)[C@@H]2Cc3c([nH]c4ccccc34)C(C)(C)N2C1=O | 24 | 16 | 13 | -11 | 0
CCN(CC)C(=S)SSC(=S)N(CC)CC | 32 | 5 | 47* | 22 | 30
CCOC(=O)C1CCN(C(=O)c2ccc3c(c2)OCO3)CC1 | 6 | 10 | 1 | 57* | -3
C=CCOC(=O)c1[nH]c2c(c1C)C(=O)CC(c1cc(OC)c(OC)c(OC)c1)C2 (stereo not given) | nt | 24 | nt | 33* | 15
O=C1OC[C@@H]2CCCN2C(=O)[C@@H](CC(=O)N(CCO)Cc2ccccc2)C/C=C\C[C@@H]1Cc1ccc(F)cc1 | 54* | 23 | 26 | -15 | 13
Cc1cc(Br)ccc1NC(=O)CN1C(=O)C2C3CC(c4ccccc4)C(C3)C2C1=O (stereo not given) | 45 | 10 | 13 | 31* | 40
COc1cc2c3c(cccc3c1)C(=O)N(CCN1CCCC1)C2=O | -20 | nt | 3 | nt | nt
Cc1ccc(S(=O)(=O)CCC(=O)OCc2nnc(-c3ccc([N+](=O)[O-])cc3)o2)cc1 | -20 | nt | 0 | nt | nt
SMILES | TAAR1 antag | OX1R antag-1 | TAAR1 ag | CHO parental Ca | OX1R antag-2
COCCCNC(=O)CCc1nc(-c2ccccc2Cl)no1 | -11 | 7 | 0 | -8 | -18
CCOc1ccc(C(CCc2ccccc2)NC(=O)c2ccccc2OC)cc1OCC (stereo not given) | nt | 14 | nt | 24 | 47*
CCOC(=O)C1C(=O)CC(C)(O)C(C(=O)OCC)C1/C=C/c1ccccc1 (stereo not given) | 56* | nt | 9 | nt | nt
CCn1c(=O)c(C(=O)NNC(=O)c2cccc(Cl)c2)c(O)c2ccccc21 | 71* | 27 | 38* | 95* | 98*
O=C(CN1C(=O)c2ccccc2C1=O)Nc1cccc([N+](=O)[O-])c1 | -18 | 10 | 4 | -8 | -22
Cc1ccc2c(CSc3nnnn3C)cc(=O)oc2c1 | -13 | 62* | 2 | -1 | -16
CCCCn1c(=NC(=O)c2ccco2)c(C(=O)OCC)cc2c(=O)n3cccc(C)c3nc21 | -6 | 30 | 5 | -5 | -30
CCc1[nH]nc(C(=O)NC2CCCN(Cc3ccccc3F)C2)c1C (stereo not given) | -3 | 5 | 4 | 3 | -13
CCN(c1ccccc1)S(=O)(=O)c1cccc(C(=O)N(C)CCOc2ccccc2)c1 | 26 | 12 | 6 | -13 | -39
Nc1c(C(=O)c2ccccc2)oc2ccc(Br)cc12 | 19 | 59* | 20 | -32 | 24
CC(=O)Nc1cccc(NC(=O)CSc2ncc(-c3ccc(Cl)cc3)n2Cc2ccco2)c1 | 85* | 82* | 18 | 61* | 73*
CCOc1cc(/C=N/Nc2nnc(C)n2N)ccc1OC(C)=O | -4 | nt | -1 | nt | nt
O=C(Cc1ccccc1)Nc1ccc(-c2nnc(-c3ccco3)o2)cc1 | 10 | 15 | 10 | -12 | -2
Cn1c(=O)c(C(=O)NNC(=O)c2ccccc2Br)c(O)c2ccccc21 | -25 | 26 | 12 | -23 | -38
CC(C)=CCc1c(O)ccc2c1OC(c1ccc(O)c(O)c1)CC2=O (stereo not given) | 57* | 9 | 14 | 6 | 15
O=[N+]([O-])c1ccccc1CCO | -27 | nt | 8 | nt | nt
CC1(C)N([O-])c2cc([N+](=O)[O-])ccc2[N+]1=O | -5 | 53* | 0 | -1 | 14
COC(=O)C1=C(C)N(Cc2ccccc2C(F)(F)F)C(=NCc2ccccc2)NC1c1cccc(C(F)(F)F)c1 (stereo not given) | -28 | nt | 6 | nt | nt
COc1ccc(C(=O)NCCc2ccccc2)cc1[N+](=O)[O-] | -11 | 19 | 2 | -8 | -17
O=C(Oc1cccc(Nc2ncnc3ccccc23)c1)c1cccnc1 | 31 | 39 | 11 | 6 | 4
Cn1c(N)c(C(=O)c2ccc(Cl)cc2)c(=O)n(C)c1=O | 11 | 4 | 4 | -7 | -3
CC12CCC(=O)C=C1CCC1C2CCC2(C)C(c3csc(N)n3)CCC12 (stereo not given) | 51* | nt | 23 | nt | nt
CCN(CC)C(=O)CSc1nnc(SCc2ccc(Cl)cc2)s1 | 2 | 0 | 22 | -28 | -28
O=C(COC(=O)Cc1ccc(Br)cc1)NCc1ccc2c(c1)OCO2 | -8 | nt | 1 | nt | nt
CSC(=Nc1ccccc1)N=C(SCc1ccccc1)N(C)C | 77* | nt | 10 | nt | nt
